Read-outs that look alike come from different tables or passages of the source.
Tests used:
[1] = tested on: PfPFT (P. falciparum protein farnesyltransferase); assay: PfPFT [3H] scintillation proximity assay; assay type: biochemical; conditions: rat PFT IC50 / PfPFT IC50
rat PFT = rat PFT (Rattus norvegicus, UniProt Q02293+Q04631); assay: rat PFT [3H] scintillation proximity assay; assay type: biochemical
[2] = tested on: P. falciparum 3D7 (chloroquine-sensitive); assay type: cell-based; conditions: Plasmodium falciparum, 3D7, Erythrocyte, 48 h, read-out: ED50 (nM) 3D7
Method in brief: (§1)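 Parasites cultured in type A+ human erythrocytes (2% hematocrit) in RPMI-1640 with 20% heat-inactivated type A+ human plasma, under 5% CO2/5% O2/90% N2. Test compound in DMSO added to culture at 0.5% parasitemia and 0.5% hematocrit. Incubated 37 °C for 48 h, then [8-3H]hypoxanthine (0.3 µCi) added for a further 24 h. Cells harvested to filter mats and counted by β-scintillation. Uninfected-erythrocyte background subtracted; DMSO-only wells taken as 100% growth. ED50 from linear regression of incorporation vs concentration.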

[3] = tested on: P. falciparum K1 (chloroquine-resistant, pyrimethamine-resistant); assay type: cell-based; conditions: Plasmodium falciparum, K1, Erythrocyte, 48 h, read-out: ED50 (nM) K1
Method in brief: as §1

[4] = tested on: P. falciparum 3D7 (chloroquine-sensitive); conditions: strain 3D7, infected erythrocytes; previously published data ref 26, 27; cited from earlier work
[5] = tested on: P. falciparum K1 (chloroquine-resistant, pyrimethamine-resistant); conditions: strain K1, infected erythrocytes; previously published data ref 26, 27; cited from earlier work
[6] = molecular target: T1, PfPFT (P. falciparum protein farnesyltransferase) (Plasmodium falciparum, UniProt Q5EI73+Q5EI74); conditions: 50 nM inhibitor concentration; previously published data ref 26, 27; cited from earlier work
[7] = incubation with liver microsomes; cited from earlier work
[8] = molecular target: T1, PfPFT (P. falciparum protein farnesyltransferase); assay: PfPFT [3H] scintillation proximity assay; assay type: biochemical; conditions: for inhibition at 0.05 µM: read-out: Inhibition of PfFTase (%) 50 nM; for Inhibition of PfFTase (%) 50 nM: 50 nM inhibitor concentration

SMILES | ED50 (nM) 3D7 [4] [nM] | ED50 (nM) K1 [5] [nM] | inhibition at 0.05 µM [8] [%] | further results
Cn1cnc(S(=O)(=O)N(CC2CCN(C(=O)OC(C)(C)C)CC2)[C@@H]2CCC[C@@H]2N(Cc2cncn2C)c2ccc(C#N)cc2)c1 (racemic) [6d, (±)-[N-(N-tert-Butoxycarbonylpiperidin-4-ylmethyl)-N-{cis-2-[(4-cyanophenyl)(3-methyl-3H-imidazol-4-ylmethyl)amino]cyclopentyl}]-1-methyl-1H-imidazole-4-sulfonamide] | – | – | – | Selectivity (ratio of rat to P. falciparum PFT IC50 values) [1]: >2.9 fold; IC50 (rat PFT): > 1000 nM; IC50 [2]: 3000 nM
Cn1cnc(S(=O)(=O)N(CC2CCN(C(=O)OC(C)(C)C)CC2)[C@H]2CCC[C@@H]2N(Cc2cncn2C)c2ccc(C#N)cc2)c1 (racemic) [7d, (±)-[N-(N-tert-Butoxycarbonylpiperidin-4-ylmethyl)-N-{trans-2-[(4-cyanophenyl)(3-methyl-3H-imidazol-4-ylmethyl)amino]cyclopentyl}]-1-methyl-1H-imidazole-4-sulfonamide] | – | – | – | Selectivity (ratio of rat to P. falciparum PFT IC50 values) [1]: >100 fold; IC50 (rat PFT): > 1000 nM; IC50 [3]: 600 nM
Cn1cnc(S(=O)(=O)N(CCN(Cc2cncn2C)c2ccc(C#N)cc2)Cc2ccccc2)c1 [1a] | 349 | 375 | – | –
Cc1ccccc1CN(CCN(Cc1cncn1C)c1ccc(C#N)cc1)S(=O)(=O)c1cn(C)cn1 [1b] | 93 | 150 | – | –
Cn1cnc(S(=O)(=O)N(CCN(Cc2cncn2C)c2ccc(C#N)cc2)Cc2ccsc2)c1 [1c] | 150 | 240 | – | Inhibition of PfFTase (%) 50 nM [6]: 100%
Cn1cnc(S(=O)(=O)N(CCN(Cc2cncn2C)c2ccc(C#N)cc2)CC2CCN(C(=O)OC(C)(C)C)CC2)c1 [1d] | 88 | 54 | – | metabolic stability [7]: limited
Cn1cnc(S(=O)(=O)N(CCN(Cc2cncn2C)c2ccc(C#N)cc2)CC2CCN(c3ncccn3)CC2)c1 [1e] | 130 | 85 | – | –
Cn1cnc(S(=O)(=O)N(CC(=O)N(Cc2cncn2C)c2ccc(C#N)cc2)Cc2ccccc2)c1 [4a, 2-[Benzyl(1-methyl-1H-imidazole-4-sulfonyl)amino]-N-(4-cyanophenyl)-N-(3-methyl-3H-imidazol-4-ylmethyl)acetamide] | – | – | 0 | –
Cn1cnc(S(=O)(=O)N(CC(=O)N(Cc2cncn2C)c2ccc(C#N)cc2)CC2CCN(C(=O)OC(C)(C)C)CC2)c1 [4d, 2-[(N-tert-Butoxycarbonylpiperidin-4-ylmethyl)(1-methyl-1H-imidazole-4-sulfonyl)amino]-N-(4-cyanophenyl)-N-(3-methyl-3H-imidazol-4-ylmethyl)acetamide] | – | – | 0 | –
Cn1cnc(S(=O)(=O)N(CCC(=O)N(Cc2cncn2C)c2ccc(C#N)cc2)Cc2ccccc2)c1 [5a, 3-[Benzyl-(1-methyl-1H-imidazole-4-sulfonyl)amino]-N-(4-cyanophenyl)-N-(3-methyl-3H-imidazol-4-ylmethyl)propanamide] | – | – | 0 | –
Cn1cnc(S(=O)(=O)N(CCC(=O)N(Cc2cncn2C)c2ccc(C#N)cc2)CC2CCN(C(=O)OC(C)(C)C)CC2)c1 [5d, 3-[(N-tert-Butoxycarbonylpiperidin-4-ylmethyl)(1-methyl-1H-imidazole-4-sulfonyl)amino]-N-(4-cyanophenyl)-N-(3-methyl-3H-imidazol-4-ylmethyl)propanamide] | – | – | 0 | –
Cn1cnc(S(=O)(=O)N(CC2CCN(C(=O)OC(C)(C)C)CC2)[C@H]2CC[C@@H](N(Cc3cncn3C)c3ccc(C#N)cc3)CC2)c1 [10d, (±)-[N-(N-tert-Butoxycarbonylpiperidin-4-ylmethyl)-N-{cis-4-[(4-cyanophenyl)(3-methyl-3H-imidazol-4-ylmethyl)amino]cyclohexyl}]-1-methyl-1H-imidazole-4-sulfonamide] | – | – | 0 | Inhibition of PfFTase (%) 50 nM [8]: no inhibitory activity; IC50 [3]: 650 nM
Cn1cnc(S(=O)(=O)N(CC2CCN(C(=O)OC(C)(C)C)CC2)[C@H]2CC[C@H](N(Cc3cncn3C)c3ccc(C#N)cc3)CC2)c1 [11d, (±)-[N-(N-tert-Butoxycarbonylpiperidin-4-ylmethyl)-N-{trans-4-[(4-cyanophenyl)(3-methyl-3H-imidazol-4-ylmethyl)amino]cyclohexyl}]-1-methyl-1H-imidazole-4-sulfonamide] | – | – | 0 | Inhibition of PfFTase (%) 50 nM [8]: no inhibitory activity; IC50 [3]: 1200 nM

From PMC3049929 (Journal of medicinal chemistry, 2008)
